Laboratory results from ChEMBL document CHEMBL3862013 (Bioorg Med Chem, 2016).

Assays:
[1] = tested on: Human immunodeficiency virus 1; test: Antiviral activity against X4 tropic HIV1 HXB2 assessed as inhibition of single cycle viral infection in human TZM-bl cells preincubated for 30 mins followed by addition of cells measured after 3 days by luciferase reporter gene assay; type: functional, cell-based
[2] = Cytotoxicity against human TZM-bl cells after 3 days by XTT assay; type: toxicity, cell-based; details: 72 h
Method in brief: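 Graded compound concentrations added to an equal volume of TZM-bl cells (10^5/ml) and incubated 3 days. XTT added, then formazan read at 450 nm after 4 h. CC50 derived from percent cytotoxicity; mean ± SD.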

[3] = tested on: Human immunodeficiency virus 1; test: Antiviral activity against HIV1 3B assessed as inhibition of multi-cycle viral infection in human MT2 cells by measuring p24 production preincubated for 30 mins followed by addition of cells measured after 4 days by sandwich ELISA; type: functional, cell-based
Method in brief: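 Overnight at 37 °C, then supernatant replaced with fresh medium. Day 4 post-infection, supernatants mixed with equal volume 5% Triton X-100 and p24 measured by sandwich ELISA. IC50 derived from percent inhibition of p24 production; mean ± SD.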

[4] = Cytotoxicity against human MT2 cells after 4 days by XTT assay; type: toxicity, cell-based; details: mt2, 96 h
Method in brief: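 Run in parallel with the antiviral assay. Graded compound added to an equal volume of MT-2 cells (10^5 cells/ml) and incubated 4 days. XTT added, and soluble formazan read at 450 nm after 4 hours.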

[5] = Inhibition of HIV1 HXB2 Env-mediated cell-cell fusion using MAGI-CCR5 as target cells and HL2/3 as effector cells preincubated with target cells for 1 hr followed by effector cells addition measured after 24 hrs by beta-galactosidase reporter gene assay; details: Human immunodeficiency virus 1, HXB2
[6] = tested on: Human immunodeficiency virus 1; test: Inhibition of CD4-dependent CCR5-tropic HIV1 ADA cell to cell transmission using Ghost X4/R5 cells as target cells and MOLT4 as effector cells assessed as p24 release incubated for 4 hrs by sandwich ELISA method; type: functional, cell-based; details: Human immunodeficiency virus 1, ADA, MOLT-4, 4 h
[7] = tested on: Human immunodeficiency virus 1; test: Inhibition of CD4-dependent CXCR4-tropic HIV1 3B cell to cell transmission using Ghost X4/R5 cells as target cells and H9 as effector cells assessed as p24 release incubated for 4 hrs by sandwich ELISA method; type: functional; details: Human immunodeficiency virus 1, 3B
[8] = tested on: Human immunodeficiency virus 1; test: Antiviral activity against ENV pseudotyped HIV1 subtype A/D QA790.204I.ENV.C8; type: functional; details: Human immunodeficiency virus 1, subtype A/D QA790.204I.ENV.C8
[9] = tested on: Human immunodeficiency virus 1; test: Antiviral activity against ENV pseudotyped HIV1 subtype A/D QA790.204I.ENV.E2; type: functional; details: Human immunodeficiency virus 1, subtype A/D QA790.204I.ENV.E2
[10] = tested on: Human immunodeficiency virus 1; test: Antiviral activity against ENV pseudotyped HIV1 subtype A/E AA058; type: functional; details: Human immunodeficiency virus 1, subtype A/E AA058
[11] = tested on: Human immunodeficiency virus 1; test: Antiviral activity against ENV pseudotyped HIV1 PRHPA4259 clone 7; type: functional; details: Human immunodeficiency virus 1, PRHPA4259 clone 7
[12] = tested on: Human immunodeficiency virus 1; test: Antiviral activity against ENV pseudotyped HIV1 subtype C ZM233M.PB6; type: functional; details: Human immunodeficiency virus 1, subtype C ZM233M.PB6
[13] = tested on: Human immunodeficiency virus 1; test: Antiviral activity against ENV pseudotyped HIV1 subtype D QD435.100M.ENV.B5; type: functional; details: Human immunodeficiency virus 1, subtype D QD435.100M.ENV.B5
[14] = tested on: Vesicular stomatitis virus; test: Antiviral activity against G-glycoprotein expressing VSV; type: functional
[15] = Human immunodeficiency virus 1, HXB2, TZM-bl
[16] = Human immunodeficiency virus 1, 3B, MT2

Compound | CC50 [2] [µM] | IC50 [1, 15] [µM] | IC50 [3, 16] [µM] | CC50 [4] [µM] | other results
Cc1nc(C(NC(=O)c2ccc(-c3ccc(Cl)c(F)c3)[nH]2)C2CCCCN2)[nH]c1CO (stereo in doubt; 36B) | 30.7 | – | – | – | IC50 ([1]; tzm-bl): 16 µM; IC50 ([3]; mt2): 22.8 µM; CC50 ([4]; 96 h): 36.4 µM
Cc1ccc(-c2ccc(C(=O)N[C@H](c3nc(C)c(CCO)s3)[C@@H]3CCCCN3)[nH]2)cc1F | 28.8 | 10.6 | 6.1 | 29.7 | –
Cc1nc([C@@H](CN)NC(=O)c2ccc(-c3ccc(Cl)cc3)[nH]2)sc1CO | 34.1 | – | – | 28.2 | –
Cc1nc([C@H](NC(=O)c2ccc(-c3ccc(Cl)cc3)[nH]2)[C@@H]2CCCCN2)sc1CCCO | 13.7 | 7.6 | 5.8 | 19 | –
Cc1nc(C(NC(=O)c2ccc(-c3ccc(Cl)cc3)[nH]2)C2CCCCN2)[nH]c1CO (stereo in doubt; 35A) | 30 | 14.1 | 10.2 | – | CC50 ([4]; 96 h): 36.6 µM
Cc1ccc(-c2ccc(C(=O)N[C@H](CN)c3nc(C)c(CO)s3)[nH]2)cc1F | 26.2 | 1.1 | 0.65 | 24.3 | –
Cc1nc([C@H](NC(=O)c2ccc(-c3ccc(Cl)c(F)c3)[nH]2)[C@H]2CCCCN2)sc1CO | 17.4 | 3.2 | 2.6 | 26 | –
Cc1nc([C@H](CN)NC(=O)c2ccc(-c3ccc(Cl)cc3)[nH]2)sc1CO | 33.6 | – | – | 25.8 | IC50 [5]: 11.9 µM; IC50 [6]: 30 µM
Cc1nc(C(NC(=O)c2ccc(-c3ccc(Cl)cc3)[nH]2)C2CCCCN2)[nH]c1CO (stereo in doubt; 35B) | 33.8 | – | – | – | IC50 ([1]; tzm-bl): 15.8 µM; IC50 ([3]; mt2): 18 µM; CC50 ([4]; 96 h): 45.2 µM
Cc1nc([C@H](NC(=O)c2ccc(-c3ccc(Cl)cc3)[nH]2)[C@@H]2CCCCN2)sc1CO | 23.6 | – | 0.85 | 24.8 | IC50 [5]: 8.9 µM; IC50 [7]: 8.8 µM; IC50 [8]: 1.5 µM; IC50 [9]: 0.71 µM; IC50 [10]: 4.4 µM; IC50 [11]: 1.4 µM; IC50 [12]: 1.7 µM; IC50 [13]: 1.6 µM; IC50 [14]: 7.1 µM
Cc1nc([C@@H](CN)NC(=O)c2ccc(-c3ccc(Cl)c(F)c3)[nH]2)sc1CO | 26 | – | – | 22.7 | –
Cc1nc([C@H](CN)NC(=O)c2ccc(-c3ccc(Cl)c(F)c3)[nH]2)sc1CO | 40.5 | – | – | 30.5 | IC50 [5]: 15.2 µM
Cc1nc(C(NC(=O)c2ccc(-c3ccc(Cl)c(F)c3)[nH]2)C2CCCCN2)[nH]c1CO (stereo in doubt; 36A) | 26.7 | 8.8 | – | – | IC50 ([3]; mt2): 10.6 µM; CC50 ([4]; 96 h): 31.1 µM
Cc1nc([C@@H](NC(=O)c2ccc(-c3ccc(Cl)c(F)c3)[nH]2)[C@H]2CCCCN2)sc1CO | 15.2 | 3 | 1.6 | 17.2 | –
Cc1nc([C@H](NC(=O)c2ccc(-c3ccc(Cl)cc3)[nH]2)[C@@H]2CCCCN2)sc1CCO | 15.4 | 5.7 | 4.6 | 21 | –
Cc1ccc(-c2ccc(C(=O)N[C@@H](c3nc(C)c(CCCO)s3)[C@@H]3CCCCN3)[nH]2)cc1F | 17 | 7.9 | 7.4 | 20.6 | –
Cc1nc([C@@H](NC(=O)c2ccc(-c3ccc(Cl)c(F)c3)[nH]2)[C@@H]2CCCCN2)sc1CCO | 16.1 | 7.5 | 3.4 | 16.9 | –
Cc1ccc(-c2ccc(C(=O)N[C@@H](c3nc(C)c(CCO)s3)[C@@H]3CCCCN3)[nH]2)cc1F | 15.3 | 6.3 | 3 | 21.2 | –
Cc1nc([C@@H](NC(=O)c2ccc(-c3ccc(Cl)cc3)[nH]2)[C@@H]2CCCCN2)sc1CCO | 17.3 | 8.9 | 2 | 26.8 | –
Cc1ccc(-c2ccc(C(=O)N[C@H](c3nc(C)c(CO)s3)[C@@H]3CCCCN3)[nH]2)cc1F | 18 | 2.7 | 3 | 16.1 | –
Cc1ccc(-c2ccc(C(=O)NC(c3nc(C)c(CO)[nH]3)C3CCCCN3)[nH]2)cc1F (stereo in doubt; 37A) | 33.3 | 9.4 | 12.9 | – | CC50 ([4]; 96 h): 28.4 µM
Cc1nc([C@H](NC(=O)c2ccc(-c3ccc(Cl)c(F)c3)[nH]2)[C@@H]2CCCCN2)sc1CCO | 15.1 | 8 | 2.9 | 16.8 | –
Cc1ccc(-c2ccc(C(=O)N[C@@H](c3nc(C)c(CO)s3)[C@@H]3CCCCN3)[nH]2)cc1F | 19.2 | 3.8 | 1.6 | 28.2 | –
Cc1nc([C@H](NC(=O)c2ccc(-c3ccc(Cl)c(F)c3)[nH]2)[C@@H]2CCCCN2)sc1CCCO | 8.2 | 5.1 | 4.5 | 12.6 | –
Cc1ccc(-c2ccc(C(=O)N[C@@H](CN)c3nc(C)c(CO)s3)[nH]2)cc1F | 35 | 1.7 | 0.91 | 31.6 | –
Cc1ccc(-c2ccc(C(=O)NC(c3nc(C)c(CO)[nH]3)C3CCCCN3)[nH]2)cc1F (stereo in doubt; 37B) | 34.5 | – | – | – | IC50 ([1]; tzm-bl): 16.9 µM; IC50 ([3]; mt2): 22.3 µM; CC50 ([4]; 96 h): 37.1 µM
